Our source for the IC50 and Activity values is ChEMBL document CHEMBL2029288, “Coumarin-trioxane hybrids: synthesis and evaluation as a new class of antimalarial scaffolds” (Bioorg Med Chem Lett, 2012).

The structures appear in SMILES notation. In brackets after ≈: the same amount, converted by molar mass. Some results are limits rather than exact numbers.

The test system of one test is Plasmodium falciparum. The test can be described thus: Antimalarial activity against chloroquine-sensitive Plasmodium falciparum 3D7 after 72 hrs by MSF assay. The class given is functional, organism-based. The note with it: 3D7, 72 h. In a few lines: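 Parasites in 1% cell suspension at 0.8–1% initial parasitaemia, exposed to compounds in duplicate wells for 72 h at 37 °C under 5% CO2 in air. SYBR Green-I then added for 1 h at 37 °C; fluorescence read at excitation 485 ± 20 nm, emission 530 ± 20 nm. Signal expressed as percent of untreated controls; IC50 by logit regression. Chloroquine standard.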

Test [1] has as its system Plasmodium yoelii nigeriensis. The test is described as follows: Antimalarial activity against multi drug-resistant Plasmodium yoelii nigeriensis infected in Swiss mouse assessed as suppression in parasitemia at 96 mg/kg, po on day 4. Format: functional. An outline of the steps: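 Peters's 4-day suppressive test in Swiss mice infected with P. yoelii nigeriensis. Compound given orally at 96 mg/kg/day for 4 days; parasitaemia suppression scored on day 4.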

With `C=C(c1ccc(C)cc1)C1COC(c2cc(C)c3oc(=O)c(C(=O)OC)cc3c2)OO1` (centres undefined), in the test with Plasmodium falciparum, the IC50 (as a rule, the concentration that inhibits the measured activity by half) turned out to be 0.361 µg/mL (≈ 0.853 µM). `C=C(c1ccc(C)cc1)C1COC(c2cc(C)c3oc(=O)c(C(=O)OCC)cc3c2)OO1` (centres undefined) registered an IC50 in the test on Plasmodium falciparum of 0.262 µg/mL (≈ 0.601 µM). In addition, in test [1], the Activity is 41.14%. In the test with Plasmodium falciparum, `C=C(c1ccc(C)cc1)C1COC(c2cc(C(C)CC)c3oc(=O)c(C(=O)OC)cc3c2)OO1` (centres undefined) returned an IC50 of 0.132 µg/mL (≈ 0.284 µM).

`C=C(c1ccc(C)cc1)C1COC(c2cc(C(C)CC)c3oc(=O)c(C(=O)OCC)cc3c2)OO1` (centres undefined) gave an IC50 with Plasmodium falciparum of 0.0393 µg/mL (≈ 0.0821 µM). This IC50 lies about 3.4-fold lower than the previous one. With `C=C(c1ccc(Br)cc1)C1COC(c2cc(C)c3oc(=O)c(C(=O)OC)cc3c2)OO1` (centres undefined), in the test on Plasmodium falciparum, half-maximal inhibition (IC50) was put at 0.306 µg/mL (≈ 0.628 µM). On to `C=C(c1ccc(Br)cc1)C1COC(c2cc(C)c3oc(=O)c(C(=O)OCC)cc3c2)OO1` (centres undefined), for which the IC50 in the test on Plasmodium falciparum worked out at 0.246 µg/mL (≈ 0.49 µM).

In the test on Plasmodium falciparum, `C=C(c1ccc(Br)cc1)C1COC(c2cc(C(C)CC)c3oc(=O)c(C(=O)OC)cc3c2)OO1` (centres undefined) had an IC50 of 0.076 µg/mL (≈ 0.144 µM). Take `C=C(c1ccc(Br)cc1)C1COC(c2cc(C(C)CC)c3oc(=O)c(C(=O)OCC)cc3c2)OO1` (centres undefined): the IC50 in the test with Plasmodium falciparum is 0.11 µg/mL (≈ 0.203 µM).

As to `C=C(c1ccc(F)cc1)C1COC(c2cc(C)c3oc(=O)c(C(=O)OC)cc3c2)OO1` (centres undefined), in the test with Plasmodium falciparum, the IC50 is > 0.5 µg/mL. The same measure, in the same setting: under `C=C(c1ccc(F)cc1)C1COC(c2cc(C)c3oc(=O)c(C(=O)OCC)cc3c2)OO1` (centres undefined) stands > 0.5 µg/mL; under `C=C(c1ccc(F)cc1)C1COC(c2cc(C(C)CC)c3oc(=O)c(C(=O)OC)cc3c2)OO1` (centres undefined), 0.203 µg/mL (≈ 0.433 µM); under `C=C(c1ccc(F)cc1)C1COC(c2cc(C(C)CC)c3oc(=O)c(C(=O)OCC)cc3c2)OO1` (centres undefined), 0.117 µg/mL (≈ 0.242 µM). In the test on Plasmodium falciparum, `CO[C@H]1O[C@@H]2O[C@@]3(C)CC[C@H]4[C@H](C)CC[C@@H]([C@H]1C)[C@@]24OO3` [ARTEMETHER] showed an IC50 of 0.0004 µg/mL (≈ 0.00134 µM).
